# Results as given in PubChem BioAssay AID686992 (Broad Institute, 2013).
# In all, about 260,000 compounds went through this assay and about 960 (0.37%) were called active.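 How the source made its calls: active means mean E-selectin-positive cell signal at least 10% of the positive control, reached in at least 60% of replicates, without over 20% cell loss; inconclusive means no rule given, readout overlaps actives, possibly toxicity-flagged; inactive means the rest, including those meeting only one limit.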 For the sample, actives were picked, then their nearest neighbours and some compounds at random.
# Biological target: E-selectin (Homo sapiens) (UniProt P16581)
# Test: inducers of endothelial E-selectin expression – imaging, HUVEC, immunofluorescence imaging, single point, primary screen (AID 686992);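 further: signal is the percent of cells scored E-selectin positive by PE staining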
# Settings: at 7.58 µM, active compounds read high, normalized: neutral wells 0, TNF-alpha wells 100
# Summary of the method: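 assay system = HUVEC, human umbilical vein endothelial cells | input = 3,000 HUVEC seeded per well | medium = EGM-2 growth medium on 0.1% gelatin-coated wells | dosing = one compound dose added by pin transfer | signal = immunofluorescence imaging | read-out basis = % PE-positive cells | control set = TNF-alpha, DMSO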
# Sequence of E-selectin (Homo sapiens) (P16581 whole entry, looked up): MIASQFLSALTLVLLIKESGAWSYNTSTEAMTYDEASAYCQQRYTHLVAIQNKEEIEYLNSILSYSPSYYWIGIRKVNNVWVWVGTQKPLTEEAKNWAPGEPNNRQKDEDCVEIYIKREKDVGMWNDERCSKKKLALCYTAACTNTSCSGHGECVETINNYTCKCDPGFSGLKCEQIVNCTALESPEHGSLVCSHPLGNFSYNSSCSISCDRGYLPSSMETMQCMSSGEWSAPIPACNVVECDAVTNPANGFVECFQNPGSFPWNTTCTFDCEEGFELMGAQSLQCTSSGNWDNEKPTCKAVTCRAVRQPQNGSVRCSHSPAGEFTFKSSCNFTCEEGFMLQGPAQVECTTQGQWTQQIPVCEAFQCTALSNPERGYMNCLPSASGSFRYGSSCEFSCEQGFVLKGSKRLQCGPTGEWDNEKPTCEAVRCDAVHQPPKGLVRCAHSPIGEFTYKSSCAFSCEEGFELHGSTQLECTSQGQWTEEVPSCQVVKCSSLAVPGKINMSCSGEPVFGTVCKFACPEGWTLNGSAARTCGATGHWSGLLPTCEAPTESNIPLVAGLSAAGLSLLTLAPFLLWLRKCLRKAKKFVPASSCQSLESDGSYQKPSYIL
row,Structure (SMILES),activation
1,C[C@@H]1CN([C@@H](C)CO)C(=O)Cc2cc(NC(=O)Nc3ccc(C(F)(F)F)cc3)ccc2O[C@H]1CN(C)C(=O)Nc1ccc(F)cc1,-0.224% (inactive)
2,COC(=O)C(C)NC(=O)COc1ccc2ccccc2c1 (stereo not drawn),0.228% (inactive)
3,COc1cccc(-c2ccc3c(c2)N(Cc2ccccc2OC)C(=O)C(C)S3)c1 (stereo not drawn),-0.102% (inactive)
4,COc1ccc(C2=NN(C(=O)c3ccccc3C(=O)O)C(c3ccccc3O)C2)cc1 (stereo not drawn),55.5% (active)
5,CC(C)C[C@H]1CN([C@@H](CC(C)C)CN2CCC[C@@H]2CN2C(=O)C(=O)NC[C@@H]2Cc2ccccc2)C(=O)C(=O)N1CCc1ccccc1,0.726% (inactive)
6,COc1ccc2c3c(n(C)c2c1)[C@@H](CO)N(C(=O)c1cnccn1)CC31CCN(C(C)=O)CC1,-0.0775% (inactive)
7,Cc1ccc(S(=O)(=O)N(C)C[C@@H]2Oc3c(NC(=O)Nc4ccccc4)cccc3C(=O)N([C@H](C)CO)C[C@H]2C)cc1,0.069% (inactive)
8,CCOCCCn1c(NN)nc2ccccc2c1=O,-0.132% (inactive)
9,CN(C)C(=O)c1ccc(-c2ccccc2[C@H]2[C@@H](CO)N(C(=O)C3CCCCC3)[C@H]2C#N)cc1,0.141% (inactive)
10,O=C1[C@@H](c2ccccc2)[C@@H](c2ccccc2)N1c1ccccc1,-0.064% (inactive)
11,C[C@H]1CN([C@@H](C)CO)C(=O)c2cccc(NC(=O)Nc3ccc(C(F)(F)F)cc3)c2O[C@H]1CN(C)C(=O)NC1CCCCC1,-0.0925% (inactive)
12,C[C@H](CO)N1C[C@H](C)[C@@H](CN(C)Cc2ccc(C(=O)O)cc2)Oc2ccc(NC(=O)Cn3cnnn3)cc2CC1=O,2.12% (inactive)
13,C[C@H]1CN([C@@H](C)CO)C(=O)Cc2cc(NC(=O)Cn3cnnn3)ccc2O[C@H]1CN(C)Cc1ccc(C(=O)O)cc1,-4.49% (inactive)
14,COc1ccc(CN(C)C[C@H]2Oc3c(NC(=O)c4cnccn4)cccc3C(=O)N([C@H](C)CO)C[C@@H]2C)cc1,39% (active)
15,O=Cc1cn(Cc2ccccc2)nc1-c1cccnc1,2.7% (inactive)
16,N#C[C@@H]1[C@@H](c2ccccc2)[C@H](CO)N1C(=O)c1cc(Cl)cc(Cl)c1,0.0965% (inactive)
17,CCN(CC)c1ccc(NC(=O)CN2CCN(c3ccccn3)CC2)cc1,0.001% (inactive)
18,COCCn1c(SCC(=O)c2[nH]c(C)c(C(C)=O)c2C)nc2ccccc2c1=O,-0.059% (inactive)
19,COc1ccc(NC(=O)N(C)C[C@@H]2OCCCC[C@@H](C)Oc3ccc(NS(C)(=O)=O)cc3C(=O)N([C@@H](C)CO)C[C@H]2C)cc1,0.098% (inactive)
20,C[C@H](CO)N1C[C@H](C)[C@H](CN(C)S(=O)(=O)c2ccccc2)Oc2c(NC(=O)Nc3ccccc3)cccc2C1=O,392% (active)
21,CC(C)C(c1nnnn1C1CCCCC1)N1CCN(C(=O)c2ccco2)CC1 (stereo not drawn),39.5% (active)
22,CC(=O)N1C[C@@H](CO)[C@@H](N(C)C(=O)C(C)(C)C)C[C@H]1c1ccccc1Br,-0.326% (inactive)

row,Structure (SMILES),activation
1,CCOC(=O)C1CSCCS(=O)(=O)N1Cc1ccc(Cl)cc1 (stereo not drawn),0.0275% (inactive)
2,CCCC(=O)Nc1ccc2c(c1)C(=O)N(C)[C@@H]1CC[C@H](CC(=O)Nc3cn(C)nc3C)O[C@H]1CO2,-0.018% (inactive)
3,COc1ccc(CCN2C(=O)N(c3ccc(OC)cc3)C(=O)C2CC(=O)Nc2ccc(OC)cc2)cc1 (stereo not drawn),4.19% (inactive)
4,C[C@H](CO)N1C[C@H](C)[C@@H](CN(C)Cc2ccc(C(F)(F)F)cc2)OCc2ccccc2-c2c(n(C)c3ccccc23)C1=O,-0.577% (inactive)
5,C[C@@H]1CN([C@H](C)CO)C(=O)c2c(c3ccccc3n2C)-c2ccccc2CO[C@@H]1CN(C)Cc1ccccc1C(F)(F)F,30.5% (active)
6,COc1ccc(NC(=O)C(c2ccncc2)n2c(=O)c(-c3cc4ccccc4[nH]3)nc3ccccc32)cc1 (stereo not drawn),0.124% (inactive)
7,CC1=C(C(=O)N2CCOCC2)CC(CC(=O)NCc2ccco2)C(=O)N1Cc1ccc(F)cc1 (stereo not drawn),8.96% (inactive)
8,C[C@H]1CN([C@@H](C)CO)C(=O)c2cccc(NS(=O)(=O)c3cn(C)cn3)c2O[C@@H]1CN(C)C(=O)Nc1ccc(F)cc1,46.9% (active)
9,CC(C)NC(=O)N(C)C[C@H]1Oc2ccc(NC(=O)CCC(F)(F)F)cc2CC(=O)N([C@@H](C)CO)C[C@@H]1C,50.4% (active)
10,Cn1cnc(S(=O)(=O)N2C[C@@H](O)COC[C@H]3O[C@@H](CC(=O)NCc4ccc(F)cc4)CC[C@@H]32)c1,-0.0625% (inactive)
11,COc1ccc(C(=O)Nc2ccccc2C(=O)N2CCN(c3ccccc3)CC2)cc1,0.169% (inactive)
12,C[C@@H]1CN([C@@H](C)CO)C(=O)c2cc(-c3cccc(F)c3)cnc2O[C@@H]1CN(C)Cc1ccccc1,-0.282% (inactive)
13,COc1cccc2c1C(=O)c1c(O)c3c(c(O)c1C2=O)CC(O)(C(C)=NNC(=O)c1ccc(Cl)c(Cl)c1)CC3OC1CC(N)C(O)C(C)O1 (stereo not drawn),160% (active)
14,O=C(Nc1ccc(S(=O)(=O)N2CCCCC2)cc1)C1CC(=O)N(c2ccc(F)cc2)C1 (stereo not drawn),-0.119% (inactive)
15,C[C@H](CO)N1C[C@H](C)[C@@H](CN(C)C(=O)Nc2cccc3ccccc23)Oc2c(NS(=O)(=O)c3ccccc3)cccc2C1=O,-0.43% (inactive)
16,Cc1nc(-c2ccc(F)cc2)c(CC(=O)Nc2cc(S(=O)(=O)N3CCCCC3)ccc2C)s1,-1.09% (inactive)
17,COC(=O)C1=CN(c2c(C)cc(C)cc2C)C(N)=C(C#N)C1c1cccc(F)c1 (stereo not drawn),-0.0735% (inactive)
18,C[C@H]1CN([C@@H](C)CO)C(=O)c2cccc(NC(=O)c3cnccn3)c2O[C@H]1CN(C)C(=O)Nc1ccccc1,0.886% (inactive)
19,C[C@H](CO)N1C[C@H](C)[C@@H](CN(C)S(=O)(=O)c2ccc([N+](=O)[O-])cc2)OCc2ccccc2-c2c(n(C)c3ccccc23)C1=O,0.251% (inactive)
20,CCCCSCCCNC(=O)C1CCC(CNS(=O)(=O)c2ccc(NC(C)=O)cc2)CC1 (stereo not drawn),58.2% (active)
21,Cc1[nH]nc2c1C(c1ccc(Br)cc1)NC2=O (stereo not drawn),-0.228% (inactive)
